Laboratory results taken from ChEMBL document CHEMBL3046169, “Synthesis and bioactivity study of 2-acylamino-substituted N'-benzylbenzohydrazide derivatives” (2012).
≈ marks a conversion by molar mass, not a printed value. Calls of active or inactive are those of the source. The rule behind the calls is not given here.

Legend:
Tetranychus cinnabarinus [1] = assay: Pesticidal activity against Tetranychus cinnabarinus (carmine spider mite) third- instar larvae grown on Phaseolus vulgaris leaves assessed as pest mortality at 100 mg/L measured 48 hr post compound exposure; format: functional
Procedure, shortened: (§1)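 More than 20 third-instar mite larvae on Phaseolus vulgaris leaves dipped 5 s in compound solutions (water with 0.05% Triton X-100), excess liquor removed. Larvae held at 25 ± 1 °C in illumination box; mortality read at 48 h. Primary screen at 600 mg L⁻¹, follow-up at 400, 200, 100, 50 and 25 mg L⁻¹ with LC50 calculated. Triplicate tests.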

Tetranychus cinnabarinus [2] = assay: Pesticidal activity against Tetranychus cinnabarinus (carmine spider mite) third- instar larvae grown on Phaseolus vulgaris leaves assessed as reduction in larval movement at 25 to 400 mg/L measured 1 hr post compound exposure; format: functional, organism-based
Procedure, shortened: (§2)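 Mite larvae (>20 third-instar on Phaseolus vulgaris leaves) leaf-dipped 5 s in compound at 400, 200, 100, 50 or 25 mg L⁻¹ in water with 0.05% Triton X-100, kept at 25 ± 1 °C. Movement of larvae observed at 1 h; corpse colour change to black observed at 48 h after treatment.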

Aphis gossypii [3] = assay: Pesticidal activity against Aphis gossypii (cotton aphid) third-instar nymphae grown on tender Hibiscus syriacus leaves assessed as pest mortality at 600 mg/L measured 24 hr post compound exposure; format: functional; conditions: in Hibiscus syriacus
Procedure, shortened: (§3)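 Leaf-dip bioassay: over 30 healthy apterous third-instar nymphs on tender Hibiscus syriacus leaves dipped 5 s in compound diluted in distilled water with 0.05% Triton X-100, excess fluid removed. Held in illumination box at 25 ± 1 °C; mortality scored after 24 h. Tests in triplicate.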

Plutella xylostella [4] = assay: Pesticidal activity against Plutella xylostella (diamondback moth) second-instar larvae grown on cruciferous vegetables leaves leaves as pest mortality at 600 mg/L measured 48 hr post compound exposure; format: functional
Procedure, shortened: (§4)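 Over 20 second-instar larvae on cruciferous vegetable leaves dipped 5 s in compound diluted in distilled water containing 0.05% Triton X-100, excess liquid removed. Kept in illumination box at 25 ± 1 °C; mortality recorded 48 h after treatment. Each test in triplicate.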

Tetranychus cinnabarinus [5] = assay: Pesticidal activity against Tetranychus cinnabarinus (carmine spider mite) third- instar larvae grown on Phaseolus vulgaris leaves assessed as pest mortality measured 48 hr post compound exposure; format: functional; procedure, shortened: as §1
Tetranychus cinnabarinus [6] = assay: Pesticidal activity against Tetranychus cinnabarinus (carmine spider mite) third- instar larvae grown on Phaseolus vulgaris leaves assessed as pest mortality at 50 mg/L measured 48 hr post compound exposure; format: functional; procedure, shortened: as §1
Tetranychus cinnabarinus [7] = assay: Pesticidal activity against Tetranychus cinnabarinus (carmine spider mite) third- instar larvae grown on Phaseolus vulgaris leaves assessed as pest mortality at 25 mg/L measured 48 hr post compound exposure; format: functional; procedure, shortened: as §1
Tetranychus cinnabarinus [8] = assay: Pesticidal activity against Tetranychus cinnabarinus (carmine spider mite) third- instar larvae grown on Phaseolus vulgaris leaves assessed as pest mortality at 200 mg/L measured 48 hr post compound exposure; format: functional; procedure, shortened: as §1
Tetranychus cinnabarinus [9] = assay: Pesticidal activity against Tetranychus cinnabarinus (carmine spider mite) third- instar larvae grown on Phaseolus vulgaris leaves assessed as pest mortality at 400 mg/L measured 48 hr post compound exposure; format: functional; procedure, shortened: as §1
Tetranychus cinnabarinus [10] = assay: Pesticidal activity against Tetranychus cinnabarinus (carmine spider mite) third- instar larvae grown on Phaseolus vulgaris leaves assessed as conversion of corpus colour to black at 25 to 400 mg/L measured 48 hr post compound exposure; format: functional, organism-based; procedure, shortened: as §2
Tetranychus cinnabarinus [11] = assay: Pesticidal activity against Tetranychus cinnabarinus (carmine spider mite) third- instar larvae grown on Phaseolus vulgaris leaves assessed as pest mortality at 600 mg/L measured 48 hr post compound exposure; format: functional; procedure, shortened: as §1
Aphis gossypii [12] = assay: Pesticidal activity against Aphis gossypii (cotton aphid) third-instar nymphae grown on tender Hibiscus syriacus leaves assessed as pest mortality at 2 mg/L measured 24 hr post compound exposure; format: functional; conditions: in Hibiscus syriacus; procedure, shortened: as §3
Plutella xylostella [13] = assay: Pesticidal activity against Plutella xylostella (diamondback moth) second-instar larvae grown on cruciferous vegetables leaves leaves as pest mortality at 0.2 mg/L measured 48 hr post compound exposure; format: functional; procedure, shortened: as §4
Aphis gossypii [14] = assay: Pesticidal activity against Aphis gossypii (cotton aphid) third-instar nymphae grown on tender Hibiscus syriacus leaves assessed as pest mortality at 200 mg/L measured 24 hr post compound exposure; format: functional; conditions: in Hibiscus syriacus; procedure, shortened: as §3

Row | SMILES | mortality at 600 µg/mL (Aphis gossypii [3]) [%] | mortality at 600 µg/mL (Plutella xylostella [4]) [%] | mortality at 600 µg/mL (Tetranychus cinnabarinus [11]) [%] | further results
1 | Cc1cc(Br)cc(C(=O)NNCc2ccccc2Cl)c1NC(=O)C(C)(C)CCl | 8.5 | 76 | 95.7 | mortality at 100 µg/mL (Tetranychus cinnabarinus [1]): 62.6%; Activity (Tetranychus cinnabarinus [2]): Active; LC50 (Tetranychus cinnabarinus [5]): 51.7 µg/mL (≈ 106 µM); mortality at 50 µg/mL (Tetranychus cinnabarinus [6]): 44.9%; mortality at 25 µg/mL (Tetranychus cinnabarinus [7]): 36.5%; mortality at 200 µg/mL (Tetranychus cinnabarinus [8]): 83.6%; mortality at 400 µg/mL (Tetranychus cinnabarinus [9]): 89.6%; Activity (Tetranychus cinnabarinus [10]): Active
2 | Cc1cc(Cl)cc(C(=O)NNCc2ccccc2Cl)c1NC(=O)C(C)(C)C | 51.7 | 76 | 100 | mortality at 100 µg/mL (Tetranychus cinnabarinus [1]): 60.8%; Activity (Tetranychus cinnabarinus [2]): Active; LC50 (Tetranychus cinnabarinus [5]): 43.8 µg/mL (≈ 107 µM); mortality at 50 µg/mL (Tetranychus cinnabarinus [6]): 62.5%; mortality at 25 µg/mL (Tetranychus cinnabarinus [7]): 30.9%; mortality at 200 µg/mL (Tetranychus cinnabarinus [8]): 82.2%; mortality at 400 µg/mL (Tetranychus cinnabarinus [9]): 97.8%; Activity (Tetranychus cinnabarinus [10]): Active
3 | CC(C)(C)c1ccc(CSc2cnn(C(C)(C)C)c(=O)c2Cl)cc1 [PYRIDABEN] |  |  |  | mortality at 100 µg/mL (Tetranychus cinnabarinus [1]): 100%; LC50 (Tetranychus cinnabarinus [5]): 5.5 µg/mL (≈ 15.1 µM); mortality at 50 µg/mL (Tetranychus cinnabarinus [6]): 100%; mortality at 25 µg/mL (Tetranychus cinnabarinus [7]): 97.7%; mortality at 200 µg/mL (Tetranychus cinnabarinus [8]): 100%; mortality at 400 µg/mL (Tetranychus cinnabarinus [9]): 100%
4 | Cc1cc(Cl)cc(C(=O)NNCc2ccccc2Cl)c1NC(=O)CC(C)(C)C | 65.5 | 52 | 100 | mortality at 100 µg/mL (Tetranychus cinnabarinus [1]): 80.4%; Activity (Tetranychus cinnabarinus [2]): Active; LC50 (Tetranychus cinnabarinus [5]): 27.9 µg/mL (≈ 66.1 µM); mortality at 50 µg/mL (Tetranychus cinnabarinus [6]): 74.1%; mortality at 25 µg/mL (Tetranychus cinnabarinus [7]): 38.4%; mortality at 200 µg/mL (Tetranychus cinnabarinus [8]): 86.4%; mortality at 400 µg/mL (Tetranychus cinnabarinus [9]): 92.2%; Activity (Tetranychus cinnabarinus [10]): Active
5 | O=[N+]([O-])/N=C1\NCCN1Cc1ccc(Cl)nc1 [IMIDACLOPRID] |  |  |  | mortality at 2 µg/mL (Aphis gossypii [12]): 100%
6 | Cc1cc(Br)cc(C(=O)NNCc2cccc(C(F)(F)F)c2)c1NC(=O)CC(C)(C)C | 18.7 | 40 | 100 | mortality at 100 µg/mL (Tetranychus cinnabarinus [1]): 43.3%; Activity (Tetranychus cinnabarinus [2]): Active; LC50 (Tetranychus cinnabarinus [5]): 89.8 µg/mL (≈ 179 µM); mortality at 50 µg/mL (Tetranychus cinnabarinus [6]): 38.4%; mortality at 25 µg/mL (Tetranychus cinnabarinus [7]): 26%; mortality at 200 µg/mL (Tetranychus cinnabarinus [8]): 64.4%; mortality at 400 µg/mL (Tetranychus cinnabarinus [9]): 93.3%; Activity (Tetranychus cinnabarinus [10]): Active
7 | CC(C)(C)CC(=O)Nc1ccc(Cl)cc1C(=O)NNCc1ccccc1F | 1.8 | 28 | 77.6 | 
8 | CNC(=O)c1cc(Cl)cc(C)c1NC(=O)c1cc(Br)nn1-c1ncccc1Cl [CHLORANTRANILIPROLE] |  |  |  | mortality at 100 µg/mL (Tetranychus cinnabarinus [1]): 17.2%; mortality at 0.2 µg/mL (Plutella xylostella [13]): 100%; mortality at 200 µg/mL (Aphis gossypii [14]): 91.3%; LC50 (Tetranychus cinnabarinus [5]): 633 µg/mL (≈ 1310 µM); mortality at 50 µg/mL (Tetranychus cinnabarinus [6]): 13.2%; mortality at 25 µg/mL (Tetranychus cinnabarinus [7]): 7.4%; mortality at 200 µg/mL (Tetranychus cinnabarinus [8]): 29.9%; mortality at 400 µg/mL (Tetranychus cinnabarinus [9]): 40.7%
9 | Cc1cc(Br)cc(C(=O)NNCc2ccc(Cl)nc2)c1NC(=O)CC(C)(C)C | 25.9 | 40 | 23.4 | 
10 | Cc1cc(Cl)cc(C(=O)NNCc2ccccc2F)c1NC(=O)C(C)(C)C | 38.9 | 76 | 80.5 | 
11 | Cc1cc(Cl)cc(C(=O)NNCc2ccc(Cl)cc2Cl)c1NC(=O)C(C)(C)C | 77.8 | 64 | 69 | 
12 | Cc1cc(Cl)cc(C(=O)NNCc2ccccc2Cl)c1NC(=O)C(C)(C)CCl | 14.5 | 64 | 11 | 
13 | Cc1cccc(C(=O)NNCc2cccc(C(F)(F)F)c2)c1NC(=O)C(C)(C)C | 75 | 64 | 46.8 | 
14 | CC(C)(C)C(=O)Nc1ccc(Cl)cc1C(=O)NNCc1cccc(C(F)(F)F)c1 | 28.9 | 28 | 73.8 | 
15 | Cc1cc(Br)cc(C(=O)NNCc2ccc(Cl)nc2)c1NC(=O)C(C)(C)CCl | 33.3 | 52 | 55.8 | 
16 | Cc1cc(Cl)cc(C(=O)NNCc2cccc(C(F)(F)F)c2)c1NC(=O)CC(C)(C)C | 58.3 | 76 | 77.2 | 
17 | Cc1cccc(C(=O)NNCc2cccc(C(F)(F)F)c2)c1NC(=O)CC(C)(C)C | 94.2 | 40 | 57.9 | 
18 | Cc1cc(Br)cc(C(=O)NNCc2ccccc2)c1NC(=O)C(C)(C)C | 86.1 | 50 | 64.9 | 
19 | Cc1cc(Cl)cc(C(=O)NNCc2ccccc2)c1NC(=O)C(C)(C)CCl | 68.5 | 52 | 50.9 | 
20 | Cc1cc(Br)cc(C(=O)NNCc2cccc(C(F)(F)F)c2)c1NC(=O)C(C)(C)C | 54.2 | 16 | 19.8 | 
21 | Cc1cc(Cl)cc(C(=O)NNCc2ccc(Cl)nc2)c1NC(=O)C(C)(C)C | 24.2 | 50 | 81.3 | 
22 | Cc1cc(Cl)cc(C(=O)NNCc2ccccc2F)c1NC(=O)C(C)(C)CCl | 70.2 | 100 | 61.1 | 
